These results are taken from ChEMBL document CHEMBL1142422, “Affinity purification and characterization of a key enzyme responsible for circadian rhythmic control of nyctinasty in Lespedeza cuneata L” (Bioorg Med Chem, 2008).

Structures are written as SMILES. Active and inactive are the calls of the source. The calls are words filed in the database; no cut-off is given here.

A short description of experiment [1]: Inhibition of Aspergillus niger beta-glucosidase in acetate buffer at pH 6.0.
Experiment [2] can be described thus: Inhibition of Aspergillus niger beta-glucosidase in acetate buffer at pH 5.5. In short, it runs like this:
(§1)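 Aspergillus niger β-glucosidase was preincubated with inhibitor for 15 min at 37 °C before the p-nitrophenyl glucoside was added. Buffers were 25 mM acetate at pH 4.5–5.5 and 25 mM Bis-Tris at pH 6.0. The reaction was stopped with 0.5 M Na2CO3, and released p-nitrophenol was read at 405 nm. Ki was derived from Lineweaver–Burk plots.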

Experiment [3] can be described thus: Inhibition of Aspergillus niger beta-glucosidase in acetate buffer at pH 5.0. In a few lines: (§2)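 Commercial glycosidases were preincubated with varied inhibitor amounts for 15 min at 37 °C in 50 mM acetate buffer: pH 5.0 for the β-glucosidases and β-galactosidase, pH 6.8 for α-glucosidase. The matching p-nitrophenyl glycoside was then added, and the reaction was stopped with 0.5 M Na2CO3. p-Nitrophenol was read at 405 nm. Ki came from Lineweaver–Burk plots, and percent inhibition was also scored at 1 mM inhibitor.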

A short description of experiment [4]: Inhibition of Aspergillus niger beta-glucosidase in acetate buffer at pH 4.5. In a few lines:
as §1

Experiment [5] concerns Prunus dulcis. In words: Inhibition of Almond beta-glucosidase in acetate buffer at pH 5.0 at 1 mM. In a few lines:
as §2

Experiment [6] addresses T1, Beta-galactosidase (Aspergillus oryzae) (UniProt Q2U7N3).
T1 sequence (whole entry): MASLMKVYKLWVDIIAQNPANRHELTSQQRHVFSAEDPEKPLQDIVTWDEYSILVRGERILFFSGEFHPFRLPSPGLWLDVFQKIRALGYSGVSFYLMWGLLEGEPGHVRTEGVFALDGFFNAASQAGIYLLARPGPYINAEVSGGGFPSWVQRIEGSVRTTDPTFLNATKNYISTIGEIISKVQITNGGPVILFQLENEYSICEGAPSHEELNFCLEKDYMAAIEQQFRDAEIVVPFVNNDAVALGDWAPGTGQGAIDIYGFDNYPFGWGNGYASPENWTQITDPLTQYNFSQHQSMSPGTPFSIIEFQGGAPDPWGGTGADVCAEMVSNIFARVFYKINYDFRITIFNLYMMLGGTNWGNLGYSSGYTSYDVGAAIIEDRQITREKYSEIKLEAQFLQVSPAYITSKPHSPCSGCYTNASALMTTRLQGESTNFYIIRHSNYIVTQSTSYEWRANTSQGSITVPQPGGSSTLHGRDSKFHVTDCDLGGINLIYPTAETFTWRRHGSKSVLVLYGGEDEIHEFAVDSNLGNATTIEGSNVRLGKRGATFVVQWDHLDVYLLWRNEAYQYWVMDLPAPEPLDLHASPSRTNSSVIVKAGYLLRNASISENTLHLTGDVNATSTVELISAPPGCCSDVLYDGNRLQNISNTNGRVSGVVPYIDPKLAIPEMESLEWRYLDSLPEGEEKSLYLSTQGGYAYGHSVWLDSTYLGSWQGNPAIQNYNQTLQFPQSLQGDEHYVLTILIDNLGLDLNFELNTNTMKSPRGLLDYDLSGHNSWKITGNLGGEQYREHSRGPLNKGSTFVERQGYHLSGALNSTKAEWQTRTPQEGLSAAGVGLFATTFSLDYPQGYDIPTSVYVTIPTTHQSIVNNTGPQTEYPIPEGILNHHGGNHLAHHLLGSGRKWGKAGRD
Description: Inhibition of Aspergillus oryzae beta-galactosidase in acetate buffer at pH 5.0 at 1 mM. In a few lines:
as §2

In experiment [7] the test system is Geobacillus stearothermophilus. In words: Inhibition of Bacillus stearothermophilus alpha-glucosidase in acetate buffer at pH 6.8 at 1 mM. In short, it runs like this:
as §2

A short description of experiment [8]: Binding affinity to leaf opening factor beta-glucosidase relative to potassium lespedezate. Details: unit not given here. In a few lines:
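Purified LOFG was added to 25 mM acetate pH 4.5 containing 1 mM of each substrate analog, preincubated at 37 °C. The mixture was incubated 2 h at 37 °C, then stopped with 0.1 M Tris-HCl pH 9.0, bringing the pH to 8.0. The released aglycon was quantified by RP-HPLC, and activity was expressed relative to potassium lespedezate.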

Experiment [9] can be described thus: Activity of leaf opening factor beta-glucosidase at pH 4.5. In short, it runs like this:
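Purified leaf-opening factor β-glucosidase (LOFG) from L. cuneata leaves, assayed in 25 mM acetate pH 4.5 with potassium lespedezate at four substrate levels. The semicarbazone of the released α-keto acid was trapped with 1 mM semicarbazide and quantified by RP-HPLC after 2 h at 37 °C. Km was taken from a Lineweaver–Burk plot.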

Consider `OCC(=Nc1ccc(O)cc1)N[C@@H]1O[C@H](CO)[C@@H](O)[C@H](O)[C@H]1O`, for which the inhibition constant Ki in experiment [1] was found to be 4120 nM; in experiment [2], 1330 nM; in [3], 1300 nM; in experiment [4], 3500 nM. Moreover, in [5], the inhibition is less than 90%. Also, the outcome in experiment [6] and in [7] was inactive.
Regarding `O=C(O)/C(=C/c1ccc(O)cc1)O[C@@H]1O[C@H](CO)[C@@H](O)[C@H](O)[C@H]1O`, the Activity in experiment [8] is 0.
Regarding `O=C(O)/C(=C\c1ccc(O)cc1)O[C@@H]1O[C@H](CO)[C@@H](O)[C@H](O)[C@H]1O`, in experiment [9], the Michaelis constant (Km) was found to be 548 µM.
`O=C(O)/C(=C\c1ccc(O)cc1)O[C@@H]1O[C@H](CO)[C@H](O)[C@H](O)[C@H]1O` came in with an Activity in experiment [8] of 0.
Still for that read-out and setting: next, `OC/C(=C\c1ccc(O)cc1)N[C@@H]1O[C@H](CO)[C@@H](O)[C@H](O)[C@H]1O`: 113.
Same read-out and setting: next, `O=C(O)/C(=C/c1ccc(O)cc1)O[C@@H]1O[C@H](CO)[C@H](O)[C@H](O)[C@H]1O`: 0; `O=C(O)C(Cc1ccc(O)cc1)O[C@@H]1O[C@H](CO)[C@@H](O)[C@H](O)[C@H]1O` (stereo partly drawn): 26.

Usually Ki stands for the equilibrium dissociation constant of an inhibitor or competing ligand from its target. Usually inhibition stands for the relative decrease from the control value, in per cent. Broadly, the Km is the substrate concentration at which the rate is half of its maximum.
